The target of test [1] is T1, Squalene synthase ERG9 (Saccharomyces cerevisiae (strain ATCC 204508 / S288c) (Baker's yeast)) (UniProt P29704).
T1 sequence (whole entry): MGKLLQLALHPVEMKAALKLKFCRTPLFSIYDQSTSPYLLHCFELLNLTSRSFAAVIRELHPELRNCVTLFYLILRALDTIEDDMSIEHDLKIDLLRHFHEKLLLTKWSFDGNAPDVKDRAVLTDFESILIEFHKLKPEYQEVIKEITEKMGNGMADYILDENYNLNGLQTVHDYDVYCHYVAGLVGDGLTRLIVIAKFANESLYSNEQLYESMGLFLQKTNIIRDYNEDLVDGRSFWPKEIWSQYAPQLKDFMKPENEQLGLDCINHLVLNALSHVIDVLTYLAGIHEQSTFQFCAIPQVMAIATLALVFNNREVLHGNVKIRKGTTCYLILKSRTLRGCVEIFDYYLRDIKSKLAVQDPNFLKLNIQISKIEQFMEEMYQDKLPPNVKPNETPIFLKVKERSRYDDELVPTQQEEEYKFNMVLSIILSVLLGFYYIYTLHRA
As to the kind of experiment: Competitive inhibition of Baker's yeast squalene synthetase using [1-3H]farnesyl pyrophosphate as substrate by Lineweaver-Burk graphic analysis. Put shortly:
(§1)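 Enzyme: yeast […] from sonicated baker's yeast, high-speed supernatant precipitated at 30–55% ammonium sulfate, dialyzed in 100 mM K phosphate pH 7.0 with 20 mM 2-mercaptoethanol. Assay in 1 ml at 37 °C, started with enzyme (1.34 mg/ml protein): [1-3H]FPP 1–10 µM, 10 mM MgCl2, 1.6 mM NADPH, 50 mM K phosphate pH 7.5. Squalene recovered by minicolumn and scintillation counted. Each point done in at least two independent experiments.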

For test [2], the target named is T1, Squalene synthase ERG9 (Saccharomyces cerevisiae (strain ATCC 204508 / S288c) (Baker's yeast)). Kind of test: Inhibition of Baker's yeast squalene synthetase assessed as incorporation of [1-3H]farnesyl pyrophosphate into squalene at 2 to 6 uM after 2 mins by liquid scintillation spectrometer analysis. Put shortly: as §1
For test [3] the target is unchanged. Kind of test: Inhibition of Baker's yeast squalene synthetase assessed as incorporation of [1-3H]farnesyl pyrophosphate into squalene up to 20 uM after 2 mins by liquid scintillation spectrometer analysis. Put shortly:
as §1

Test [4] has the same target. Kind of test: Inhibition of Baker's yeast squalene synthetase using [1-3H]farnesyl pyrophosphate as substrate at 4 uM preincubated for up to 5 hrs before substrate addition by liquid scintillation spectrometer analysis.
Test [5] has the same target. As to the kind of experiment: Mixed type inhibition of Baker's yeast squalene synthetase using [1-3H]farnesyl pyrophosphate as substrate by Lineweaver-Burk graphic analysis. A digest of the protocol: as §1

The source made the active and inactive calls. The rule behind the calls is not given here.

Experimental findings from ChEMBL document CHEMBL3272254, “Inhibition of squalene synthetase by farnesyl pyrophosphate analogues” (J Med Chem, 1977) are described below.

Consider `CC(C)=CCC/C(C)=C/COP(=O)(O)OP(=O)(O)O`, for which the inhibition entry in test [1] and in test [2] was “Active” throughout. In addition, the inhibition result in test [3] was “inactive”.
Regarding `C/C(=C\COP(=O)(O)OP(=O)(O)O)CCCC(C)CCCC(C)C` (stereo not given), the inhibition entry in test [1] was “Active”. Further, the inhibition entry in test [3] is “inactive”.
`CSC(C/C=C(\C)CCC=C(C)C)/C(C)=C/COP(=O)(O)OP(=O)(O)O` (stereo not given): the inhibition entry in test [1] and in test [4] was “Active” each time. Besides, the inhibition entry in test [3] is “inactive”.
Consider `CC(C)=CCC/C(C)=C/CC/C(C)=C/COP(=O)(O)OP(=O)(O)O`, for which the inhibition entry in test [2] was “Active”.
Consider `CC(C)=CCC/C(C)=C/CC/C=C/COP(=O)(O)OP(=O)(O)O`, for which the inhibition entry in test [4] and in test [5] was “Active” each time. In test [3], the inhibition result is “inactive”.
In the case of `C/C(=C\COP(=O)(O)OP(=O)(O)O)CCCC(C)CCCC(C)CCCC(C)C` (mixture of isomers), the inhibition entry in test [1] is “Active”. Moreover, in test [3], the inhibition entry was “inactive”.
As to `CC(C)=CCC/C(C)=C/CC/C=C(/I)COP(=O)(O)OP(=O)(O)O`, the inhibition entry in test [1] and in test [4] was “Active” in each case. The inhibition result in test [3] is “inactive”.
As for `CC/C(=C\COP(=O)(O)OP(=O)(O)O)CC/C=C(\C)CCC=C(C)C`, the inhibition entry in test [1] and in test [2] was “Active” each time. In addition, the inhibition result in test [3] was “inactive”.
`CC(C)=CCC/C(C)=C/CC/C(I)=C\COP(=O)(O)OP(=O)(O)O`: the inhibition entry in test [1] and in test [4] was “Active” throughout. Further, the inhibition result in test [3] is “inactive”.
Turning to `CC(C)=CCC/C(C)=C/CCC#CCOP(=O)(O)OP(=O)(O)O`, the inhibition result in test [4] and in test [5] was “Active” throughout. Further, the inhibition entry in test [3] was “inactive”.
With `CC(C)CCCC(C)CCCC(C)CCOP(=O)(O)OP(=O)(O)O` (stereo not given), the inhibition result in test [1] is “Active”. Also, in test [3], the inhibition entry is “inactive”.
On to `CC(C)=CCC/C(C)=C/CC/C(C)=C(\C)COP(=O)(O)OP(=O)(O)O`, for which the inhibition entry in test [2] was “Active”. Further, the inhibition result in test [3] was “inactive”.
